Assay results as given in ChEMBL document CHEMBL3425481, “Design, synthesis and anticancer activity of matrine-1H-1,2,3-triazole-chalcone conjugates” (Bioorg Med Chem Lett, 2015).

How the values were obtained:
HeLa [1] = assay: Antiproliferative activity against human HeLa cells assessed as inhibition of cell proliferation incubated for 48 hrs by CCK8 assay; type: functional, cell-based
Summary of the method: (§1)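 Human A549 lung, Hela cervical, Bel-7402 hepatocellular and MCF-7 breast cancer cells, plus mouse embryo fibroblast NIH3T3, tested for anti-proliferative activity by CCK-8 assay. For the matrine combination tests, the chalcone and matrine were used at a 1:1 molar ratio; values given as IC50.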

HeLa [2] = assay: Antiproliferative activity against human HeLa cells assessed as inhibition of cell proliferation incubated for 48 hrs in presence of matrine by CCK8 assay; type: functional, cell-based; summary of the method: as §1
MCF7 [3] = assay: Antiproliferative activity against human MCF7 cells assessed as inhibition of cell proliferation incubated for 48 hrs by CCK8 assay; type: functional, cell-based; details: MCF7, 48 h; summary of the method: as §1
[4] = Antiproliferative activity against human Bel7402 cells assessed as inhibition of cell proliferation incubated for 48 hrs in presence of matrine by CCK8 assay; type: functional, cell-based; details: Bel-7402, 48 h; summary of the method: as §1
[5] = Antiproliferative activity against mouse NIH/3T3 cells assessed as inhibition of cell proliferation incubated for 48 hrs by CCK8 assay; type: cell-based; details: NIH3T3, 48 h; summary of the method: as §1
A549 [6] = assay: Antiproliferative activity against human A549 cells assessed as inhibition of cell proliferation incubated for 48 hrs by CCK8 assay; type: functional, cell-based; details: A549, 48 h; summary of the method: as §1
MCF7 [7] = assay: Antiproliferative activity against human MCF7 cells assessed as inhibition of cell proliferation incubated for 48 hrs in presence of matrine by CCK8 assay; type: functional, cell-based; details: MCF7, 48 h; summary of the method: as §1
A549 [8] = assay: Antiproliferative activity against human A549 cells assessed as inhibition of cell proliferation incubated for 48 hrs in presence of matrine by CCK8 assay; type: functional, cell-based; details: A549, 48 h; summary of the method: as §1
[9] = Antiproliferative activity against human Bel7402 cells assessed as inhibition of cell proliferation incubated for 48 hrs by CCK8 assay; type: functional, cell-based; details: Bel-7402, 48 h; summary of the method: as §1
A549 [10] = assay: Induction of apoptosis in human A549 cells at 15 to 50 uM incubated for 24 hrs by Annexin V-FITC/propidium iodide double staining based flow cytometry; type: functional
Summary of the method: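 A549 cells exposed for 24 h at three concentrations alongside a 0.1% DMSO control. Cells double-stained with Annexin V-FITC/propidium iodide and analysed by flow cytometry. Early apoptosis was read from the lower-right quadrant and late apoptosis from the upper-right, and both were summed. Done in triplicate, with statistics compared to control.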

IC50 (HeLa [2]) [µM] | IC50 (MCF7 [7]) [µM] | IC50 (A549 [8]) [µM] | Structure (SMILES) | IC50 (HeLa [1]) [µM] | IC50 (MCF7 [3]) [µM] | IC50 [4] [µM] | IC50 [5] [µM] | IC50 (A549 [6]) [µM] | IC50 [9] [µM] | Activity (A549 [10]) [%]
> 50 | > 50 | > 50 | C#CCOc1ccc(C(=O)/C=C/c2ccccc2)c(O)c1 | > 50 | > 50 | > 50 | 66.6 | > 50 |  | 
 |  |  | O=C1CCC[C@@H]2[C@H]3CCCN4CCC[C@@H](CN12)[C@@H]34 [MATRINE] | > 50 | > 50 |  |  | > 50 | > 50 | 28.4
